Measured values from different studies.
Lines come from different studies, so protocols differ.
Target: Serine/threonine-protein kinase 26 (STK26, Homo sapiens, UniProt Q9P289)

SMILES | observed | method | tested at | remaining binding [%]
CS(=O)(=O)N1CCCC(NC(=O)[C@H](CCC2CCCCC2)NC(=O)c2ccc(CNC(=O)c3cnc4ccccn34)cc2)C1 (some centres unmarked) | cell-free assay | competition with immobilised ligand | 0.1 µM | 100
O=C(c1ccc(Nc2nccc(-c3cc4ccccc4s3)n2)cc1)N1CCC(N2CCCC2)CC1 | binding | competition with immobilised ligand | 1 µM | 99
Cc1nc(C2CCN(C(=O)c3ccc(OC(F)(F)F)cc3N)CC2)c2ncc(N3CCN(C)CC3)cc2n1 | cell-free assay | competition with immobilised ligand | 1 µM | 100
O=C(c1ccc(Nc2ncc(Cl)c(-c3ccc(Cl)s3)n2)cc1)N1CCC(N2CCCC2)CC1 | binding | competition with immobilised ligand | 1 µM | 30
CN1CCN(c2ccc(Nc3nccc(-c4ccccc4)n3)cc2C(F)(F)F)CC1 | binding |  | 10 µM | 81
CCN1CCN(Cc2ccc(C(=O)Nc3ccc(C)c(Oc4ccc5c(c4)CC(=O)N5)c3)cc2C(F)(F)F)CC1 | binding | competition with immobilised ligand | 1 µM | 100
CN([C@@H]1CCc2c(CC(=O)O)c3ccccc3n2C1)S(=O)(=O)c1ccc(F)cc1 | cell-free assay | competition with immobilised ligand | 1 µM | 79
O=C(NCC1CCOCC1)c1n[nH]cc1NC(=O)c1c(F)cccc1F | binding | competition with immobilised ligand | 1 µM | 77
Nc1ncc2c(n1)-c1c([nH]c3ccc(C#CC4CC4)cc13)CCCC2 | binding | competition with immobilised ligand | 1 µM | 99
FC(F)(F)Oc1cccc(-c2cnc3ccc(-c4ccncc4)nn23)c1 | cell-free assay | competition with immobilised ligand | 5 µM | 59
C=CC(=O)N1CCC(C(=O)NCC(=O)N2CCN(c3nc(-c4cnc(N)nc4C(F)F)nc(N4CCOCC4)n3)CC2)CC1 | binding | competition with immobilised ligand | 1 µM | 100
Cc1cnc(Nc2ccc(C(=O)N3CCC(N4CCCC4)CC3)cc2)nc1-c1cc2ccccc2s1 | binding | competition with immobilised ligand | 1 µM | 77
CC(=O)c1c(NS(C)(=O)=O)c2cc(-c3ccc(Cl)cc3)c(-c3ccc(Cl)cc3Cl)nc2n(C)c1=O | cell-free assay | competition with immobilised ligand | 1 µM | 84
COc1cnc(Nc2cccc(S(N)(=O)=O)c2)nc1N1CCN(c2ccccc2)C(=O)C1 | binding | competition with immobilised ligand | 1 µM | 83
